Measured values from ChEMBL document CHEMBL3616369, “N-O-Isopropyl Sulfonamido-Based Hydroxamates as Matrix Metalloproteinase Inhibitors: Hit Selection and in Vivo Antiangiogenic Activity” (J Med Chem, 2015).
pIC50: −log10 of the molar value. Each block holds one compound with its values, some of them ahead of it. The source made the active and inactive calls. The rule behind the calls is not given here.

How the values were obtained:
[1] = molecular target: T1, 72 kDa type IV collagenase (Homo sapiens, UniProt P08253); assay: Inhibition of MMP2 in HUVEC assessed as suppression of protein production at 10 uM after 24 hrs by Western blot analysis
Outline: (§1)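 HUVEC (2x10^6) seeded, attached one day, starved 6 h in serum-free medium with 2% BSA. Pre-treated 3 h with 30 nM PMA, then exposed to inhibitor (10 µM) or DMSO vehicle for 24 h. Conditioned media and cell proteins collected. Equal protein on 10% SDS-PAGE, PVDF blot, milk block, anti-MMP-2, MMP-9 and β-actin antibodies, HRP/ECL detection.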
Target sequence in this assay (P08253 110-660 limits assumed): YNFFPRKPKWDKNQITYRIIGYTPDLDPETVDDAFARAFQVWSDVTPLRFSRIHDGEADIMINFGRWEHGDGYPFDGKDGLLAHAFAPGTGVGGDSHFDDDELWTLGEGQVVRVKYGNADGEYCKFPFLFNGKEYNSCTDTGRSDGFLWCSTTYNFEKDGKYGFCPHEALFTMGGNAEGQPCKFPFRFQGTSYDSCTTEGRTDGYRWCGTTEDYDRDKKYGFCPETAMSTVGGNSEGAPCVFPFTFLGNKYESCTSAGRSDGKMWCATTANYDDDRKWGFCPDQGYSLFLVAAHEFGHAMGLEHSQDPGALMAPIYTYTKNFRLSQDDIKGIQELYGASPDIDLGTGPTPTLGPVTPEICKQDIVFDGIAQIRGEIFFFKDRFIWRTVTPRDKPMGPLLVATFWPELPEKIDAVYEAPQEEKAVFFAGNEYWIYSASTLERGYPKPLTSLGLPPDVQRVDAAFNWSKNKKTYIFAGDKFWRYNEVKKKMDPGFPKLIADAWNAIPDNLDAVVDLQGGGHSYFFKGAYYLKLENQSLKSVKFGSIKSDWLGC

HUVEC [2] = assay: Inhibition of cell migration in human HUVEC at 0.001 to 10 uM after 6 hrs using modified Boyden chambers; type: functional, cell-based
Outline: (§2)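 Modified Boyden chamber. HUVEC (5x10^4), PBS-washed, in serum-free medium with or without inhibitor in upper compartment; 10% FBS or serum-free medium below. 8 µm polycarbonate filters coated with collagen 50 µg/mL (migration, 6 h) or matrigel 1 mg/mL (invasion, overnight). Cells on lower surface ethanol-fixed, stained, counted blind in eight fields. Three experiments in duplicate; one-way ANOVA.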

[3] = molecular target: T2, Matrix metalloproteinase-9 (Homo sapiens, UniProt P14780); assay: Inhibition of MMP9 gelatinase activity in human HUVEC at 0.001 uM by gel zymography
Outline: (§3)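 Gelatin zymography on 10% polyacrylamide gels with 0.1% gelatin and SDS, samples unheated. Gels renatured 30 min at room temperature. Either untreated-HUVEC conditioned medium run and gel lane slices developed overnight at 37 °C in developing buffer containing inhibitor, or medium from inhibitor-treated HUVEC developed overnight without inhibitor. Coomassie stained; bands quantified by densitometry.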

Mus musculus [4] = species on record: Mus musculus; assay: Antiangiogenic activity in C57/BL6 mouse matrigel sponge assay model assessed as reduction of VEGF-A, TNFalpha and heparin-induced number of CD45-/CD31+ cells treated in plugs by flow cytometry; type: functional, organism-based
Outline: (§4)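 Matrigel (0.6 mL final) with VTH mix (VEGF-A 100 ng/mL, TNF-α 2 ng/mL, heparin 25 UI/mL), with or without inhibitor at 0.1-1-10 µM, injected s.c. into flanks of male C57/BL6 mice; some groups also given 0.1-1-10 µM i.p. at day 0; 8 mice/group. Plugs recovered after four days. Read-outs: hemoglobin by Drabkin reagent; collagenase IV digest, flow cytometry for CD31+ cells within CD45−CD3− gate. Mean ± SEM.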

[5] = molecular target: T2, Matrix metalloproteinase-9; assay: Inhibition of MMP9 in HUVEC assessed as suppression of protein release at 10 uM after 24 hrs by Western blot analysis; outline: as §1
Interstitial collagenase = molecular target: T3, Interstitial collagenase (Homo sapiens, UniProt P03956); assay: Inhibition of recombinant human activated-MMP1 using Mca-Lys-Pro-Leu-Gly-Leu-Dap(Dnp)-Ala-Arg-NH2 as fluorogenic substrate incubated for 4 hrs followed by substrate addition measured every 10 secs for 20 mins by fluorometric assay
T3 sequence (P03956 whole entry): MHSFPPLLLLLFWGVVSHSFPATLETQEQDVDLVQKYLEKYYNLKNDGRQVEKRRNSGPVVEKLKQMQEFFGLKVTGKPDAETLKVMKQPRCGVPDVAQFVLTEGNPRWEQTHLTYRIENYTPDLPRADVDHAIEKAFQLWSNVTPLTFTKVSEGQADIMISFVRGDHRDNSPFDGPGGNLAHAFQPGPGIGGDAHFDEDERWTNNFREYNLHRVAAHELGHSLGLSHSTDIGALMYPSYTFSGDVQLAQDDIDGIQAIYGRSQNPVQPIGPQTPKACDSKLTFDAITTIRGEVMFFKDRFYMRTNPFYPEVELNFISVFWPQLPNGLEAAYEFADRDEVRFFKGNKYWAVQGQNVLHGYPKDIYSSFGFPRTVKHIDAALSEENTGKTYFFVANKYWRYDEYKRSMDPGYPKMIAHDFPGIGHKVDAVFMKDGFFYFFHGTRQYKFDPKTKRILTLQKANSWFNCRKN
Outline: (§5)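 Recombinant human MMPs. Pro-forms activated with APMA: MMP-2 2 mM 1 h, MMP-9 1 mM 1 h, MMP-1 2 mM 2 h, MMP-13 1 mM 35 min, all 37 °C. MMP-3 activated with trypsin 4.4 µg/mL 30 min, then soybean trypsin inhibitor. Final enzyme 0.5 (MMP-2), 1.3 (MMP-9), 1.0 (MMP-14cd), 2.0 (MMP-1), 0.66 (MMP-13), 5 nM (MMP-3). Preincubated with inhibitor 4 h at 25 °C in Tris 50 mM pH 7.5, NaCl 150 mM, CaCl2 10 mM, Brij 35 0.05%, DMSO 1%. Substrate 2 µM final; fluorescence (ex 325/em 395 nm) every 10 s for 20 min. IC50 from vi/vo = 1/(1+[I]/IC50).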

HUVEC [6] = assay: Inhibition of cell migration in human HUVEC after 6 hrs using modified Boyden chambers; type: functional, cell-based; outline: as §2
[7] = molecular target: T2, Matrix metalloproteinase-9; assay: Inhibition of MMP9 in HUVEC assessed as suppression of protein production at 10 uM after 24 hrs by Western blot analysis; outline: as §1
[8] = molecular target: T2, Matrix metalloproteinase-9; assay: Inhibition of MMP9 gelatinase activity in human HUVEC by gel zymography; outline: as §3
Stromelysin-1 = Stromelysin-1 (Homo sapiens, UniProt P08254); assay: Inhibition of recombinant human activated-MMP3 using Mca-Lys-Pro-Leu-Gly-Leu-Dap(Dnp)-Ala-Arg-NH2 as fluorogenic substrate incubated for 4 hrs followed by substrate addition measured every 10 secs for 20 mins by fluorometric assay; outline: as §5
[9] = molecular target: T1, 72 kDa type IV collagenase; assay: Inhibition of MMP2 in HUVEC assessed as suppression of protein release at 10 uM after 24 hrs by Western blot analysis; outline: as §1
Target sequence in this assay (P08253 110-660 limits assumed): as the sequence (P08253 110-660 limits assumed) above

[10] = molecular target: T1, 72 kDa type IV collagenase; assay: Inhibition of MMP2 gelatinase activity in human HUVEC at 0.001 uM by gel zymography; outline: as §3
Target sequence in this assay (P08253 110-660 limits assumed): as the sequence (P08253 110-660 limits assumed) above

HUVEC [11] = assay: Inhibition of FBS-induced cell morphogenesis in human HUVEC after 6 hrs by matrigel assay; type: functional, cell-based
Outline: (§6)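 Matrigel (10 mg/mL) polymerized 1 h at 37 °C. HUVEC (50x10^4/well) in complete medium with 10% FBS, with or without inhibitor at various concentrations, layered on top. After 6 h, capillary-like organization imaged by inverted microscope; mesh number counted as tubulogenic efficiency.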

HUVEC [12] = assay: Inhibition of FBS-induced network efficiency of human HUVEC assessed as reduction of number of meshes at 0.001 to 10 uM after 6 hrs by matrigel assay; type: functional, cell-based; outline: as §6
HUVEC [13] = assay: Cytotoxicity against human HUVEC assessed as reduction of cell growth at 0.001 to 10 uM after 24 to 96 hrs by MTT assay; type: cell-based; settings: in the assay text read “0.01 to 10 uM” for “0.001 to 10 uM”
Outline: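 HUVEC (passages 3–6) seeded at 1000/well in complete medium. After adhesion, fresh medium with or without inhibitor, 10 nM–10 µM. Incubated 24, 48, 72 and 96 h; MTT absorbance read at 570 nm.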

[14] = molecular target: T2, Matrix metalloproteinase-9; assay: Inhibition of recombinant human activated-MMP9 using Mca-Lys-Pro-Leu-Gly-Leu-Dap(Dnp)-Ala-Arg-NH2 as fluorogenic substrate incubated for 4 hrs followed by substrate addition measured every 10 secs for 20 mins by fluorometric assay; outline: as §5
HUVEC [15] = assay: Inhibition of FBS-induced capillary-like network organization in human HUVEC at 0.001 to 10 uM after 6 hrs by matrigel assay; type: functional, cell-based; outline: as §6
HUVEC [16] = assay: Inhibition of PMA-stimulated MMP2 mRNA expression in human HUVEC after 24 hrs by QT-PCR analysis; type: functional, cell-based
Outline: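 HUVEC starved, PMA pre-treated (30 nM, 3 h), then exposed to inhibitor for 24 h before RNA extraction. Real-time PCR with SYBR Green, 45 cycles (95 °C 10 s, 60 °C 15 s, 72 °C 15 s), with melting-curve check.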

HUVEC [17] = assay: Inhibition of FBS-induced cell invasion in human HUVEC at 0.001 uM after overnight incubation using modified Boyden chambers; type: functional, cell-based; outline: as §2
[18] = molecular target: T1, 72 kDa type IV collagenase; assay: Inhibition of MMP2 gelatinase activity in human HUVEC by gel zymography; outline: as §3
Target sequence in this assay (P08253 110-660 limits assumed): as the sequence (P08253 110-660 limits assumed) above

HUVEC [19] = assay: Inhibition of PMA-stimulated MMP2 protein expression in human HUVEC after 24 hrs by Western blot analysis relative to control; type: functional; outline: as §1
Mus musculus [20] = assay: Antiangiogenic activity in ip dosed C57/BL6 mouse matrigel sponge assay model assessed as reduction of VEGF-A, TNFalpha and heparin-induced number of CD45-/CD31+ cells after 4 days by flow cytometry; type: functional, organism-based; outline: as §4
Mus musculus [21] = assay: Antiangiogenic activity in C57/BL6 mouse matrigel sponge assay model assessed as reduction of VEGF-A, TNFalpha and heparin-induced hemoglobin content at 0.1 to 10 uM, sc; type: functional, organism-based; outline: as §4
HUVEC [22] = assay: Inhibition of FBS-induced cell invasion in human HUVEC after overnight incubation using modified Boyden chambers; type: functional, cell-based; outline: as §2
[23] = Induction of apoptosis in human HUVEC assessed as cell viability at 0.001 to 10 uM after 18 hrs using Annexin-V and 7-amino-actinomycin-D staining by flow fluorocytometry analysis; type: cell-based; settings: HUVEC cells, read-out: Activity
Outline: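 HUVEC (1x10^5) plated in six-well plates, adhered overnight. Treated in growth medium with inhibitor (10 nM–10 µM) or hydrogen peroxide (100–200 µM) overnight. Stained 15 min at room temperature in the dark with FITC-Annexin V and 7-AAD in HEPES/NaCl/CaCl2 binding buffer pH 7.4. Analysed by flow cytometry.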

[24] = molecular target: T1, 72 kDa type IV collagenase; assay: Inhibition of recombinant human activated-MMP2 using Mca-Lys-Pro-Leu-Gly-Leu-Dap(Dnp)-Ala-Arg-NH2 as fluorogenic substrate incubated for 4 hrs followed by substrate addition measured every 10 secs for 20 mins by fluorometric assay; outline: as §5
Target sequence in this assay (P08253 whole entry): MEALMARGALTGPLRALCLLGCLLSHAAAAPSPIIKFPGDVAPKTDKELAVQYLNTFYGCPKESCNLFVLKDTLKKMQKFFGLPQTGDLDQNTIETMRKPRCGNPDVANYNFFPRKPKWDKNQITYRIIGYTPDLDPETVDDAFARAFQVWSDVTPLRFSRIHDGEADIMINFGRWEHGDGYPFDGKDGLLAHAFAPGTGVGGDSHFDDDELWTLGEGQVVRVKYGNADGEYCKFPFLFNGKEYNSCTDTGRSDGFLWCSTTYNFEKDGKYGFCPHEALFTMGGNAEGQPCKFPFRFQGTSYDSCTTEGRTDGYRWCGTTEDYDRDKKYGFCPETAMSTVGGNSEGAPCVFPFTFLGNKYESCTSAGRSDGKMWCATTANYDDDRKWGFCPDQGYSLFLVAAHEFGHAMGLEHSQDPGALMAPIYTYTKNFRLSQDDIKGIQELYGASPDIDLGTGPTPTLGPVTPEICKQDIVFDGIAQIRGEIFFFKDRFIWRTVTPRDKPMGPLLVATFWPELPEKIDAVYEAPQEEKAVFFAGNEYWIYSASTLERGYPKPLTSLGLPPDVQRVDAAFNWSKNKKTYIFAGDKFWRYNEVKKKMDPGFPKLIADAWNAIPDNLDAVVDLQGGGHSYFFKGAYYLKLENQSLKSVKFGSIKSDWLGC

[25] = molecular target: Matrix metalloproteinase-14 (Homo sapiens, UniProt P50281); assay: Inhibition of recombinant human catalytic domain MMP14 using Mca-Lys-Pro-Leu-Gly-Leu-Dap(Dnp)-Ala-Arg-NH2 as fluorogenic substrate incubated for 4 hrs followed by substrate addition measured every 10 secs for 20 mins by fluorometric assay; outline: as §5
U-87 MG = assay: Antiinvasive activity in human U87MG cells after 24 hrs by Transwell matrigel assay; type: functional, U-87MG ATCC

T2 sequence (P14780 whole entry): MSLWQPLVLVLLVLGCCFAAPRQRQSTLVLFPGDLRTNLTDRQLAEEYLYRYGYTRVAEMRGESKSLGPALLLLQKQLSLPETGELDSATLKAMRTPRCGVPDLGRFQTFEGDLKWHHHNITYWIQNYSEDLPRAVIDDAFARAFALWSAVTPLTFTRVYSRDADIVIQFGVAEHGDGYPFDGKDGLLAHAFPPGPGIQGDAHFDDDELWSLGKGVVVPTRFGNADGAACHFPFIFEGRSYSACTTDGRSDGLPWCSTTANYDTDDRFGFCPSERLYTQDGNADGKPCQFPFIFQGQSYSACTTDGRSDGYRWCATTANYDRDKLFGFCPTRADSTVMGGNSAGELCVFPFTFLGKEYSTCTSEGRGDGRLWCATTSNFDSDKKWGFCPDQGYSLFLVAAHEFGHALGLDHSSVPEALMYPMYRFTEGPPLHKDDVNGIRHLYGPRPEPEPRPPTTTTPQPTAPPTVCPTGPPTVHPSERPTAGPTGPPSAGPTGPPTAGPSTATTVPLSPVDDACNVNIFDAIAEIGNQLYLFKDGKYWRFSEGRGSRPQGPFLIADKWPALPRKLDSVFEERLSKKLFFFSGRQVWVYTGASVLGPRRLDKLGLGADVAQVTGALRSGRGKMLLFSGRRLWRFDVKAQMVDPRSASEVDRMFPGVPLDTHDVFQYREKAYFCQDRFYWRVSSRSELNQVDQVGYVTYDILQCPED
Stromelysin-1, sequence (P08254 whole entry): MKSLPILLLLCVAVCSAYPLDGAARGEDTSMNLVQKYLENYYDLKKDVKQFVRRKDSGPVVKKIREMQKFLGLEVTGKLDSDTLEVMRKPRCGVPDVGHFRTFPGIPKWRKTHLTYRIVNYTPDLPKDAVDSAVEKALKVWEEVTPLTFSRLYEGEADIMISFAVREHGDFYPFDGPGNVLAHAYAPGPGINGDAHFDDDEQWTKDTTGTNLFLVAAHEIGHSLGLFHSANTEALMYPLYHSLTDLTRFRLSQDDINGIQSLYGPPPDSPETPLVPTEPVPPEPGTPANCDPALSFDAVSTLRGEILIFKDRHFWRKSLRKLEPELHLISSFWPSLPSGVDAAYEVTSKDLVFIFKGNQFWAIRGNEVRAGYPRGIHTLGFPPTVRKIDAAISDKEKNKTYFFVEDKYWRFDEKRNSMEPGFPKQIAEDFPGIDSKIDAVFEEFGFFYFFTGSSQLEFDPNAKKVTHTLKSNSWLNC

inhibition [1]: Active
inhibition [3]: Active
inhibition [5]: Active
pIC50 (Interstitial collagenase): 6.70
inhibition [7]: Active
inhibition [8]: Dose-dependent effect
pIC50 (Stromelysin-1): 6.98
inhibition [9]: Active
inhibition [10]: Active
pIC50 [14]: 9.37
inhibition [18]: Dose-dependent effect
Structure (SMILES): COc1ccc(-c2ccc(S(=O)(=O)N(OC(C)C)[C@H](CCN3C(=O)c4ccccc4C3=O)C(=O)NO)cc2)cc1
inhibition (HUVEC [2]): Active
inhibition (Mus musculus [4]): Dose-dependent effect
inhibition (HUVEC [6]): Dose-dependent effect
inhibition (HUVEC [11]): Dose-dependent effect
inhibition (HUVEC [12]): Active
Activity (HUVEC [13]): Non-toxic
inhibition (HUVEC [15]): Active
inhibition (HUVEC [16]): Active
inhibition (HUVEC [17]): Active
fold change (FC) (HUVEC [19]): 0.6
inhibition (Mus musculus [20]): Dose-dependent effect
inhibition (Mus musculus [21]): Active
inhibition (HUVEC [22]): Dose-dependent effect
viability at 18 h, up to 10 µM [23]: 85%

pIC50 (Interstitial collagenase): 6.49
pIC50 (Stromelysin-1): 7.15
pIC50 [24]: 9.00
pIC50 [14]: 8.07
Structure (SMILES): CC(C)ON([C@H](CCNS(C)(=O)=O)C(=O)NO)S(=O)(=O)c1ccc(-c2ccccc2)cc1

pIC50 [25]: 7.60
pIC50 (Interstitial collagenase): 5.85
pIC50 (Stromelysin-1): 7.44
pIC50 [14]: 8.54
Structure (SMILES): COc1ccc(-c2ccc(S(=O)(=O)N(OC(C)C)[C@H](CCNC(=O)Cc3ccccc3)C(=O)NO)cc2)cc1

Structure (SMILES): CC(C)ON([C@@H](C(=O)NO)C(C)C)S(=O)(=O)c1ccc(-c2ccccc2)cc1
Activity (U-87 MG): 48%
